In ChEMBL document CHEMBL4428090, “Modeling, Synthesis, and Biological Evaluation of Potential Retinoid X Receptor (RXR)-Selective Agonists: Analogues of 4-[1-(3,5,5,8,8-Pentamethyl-5,6,7,8-tetrahydro-2-naphthyl)ethynyl]benzoic Acid (Bexarotene) and 6-(Ethyl(5,5,8,8-tetrahydronaphthalen-2-yl)amino)nicotinic Acid (NEt-TMN)” (J Med Chem, 2016):
The source made the active and inactive calls. The calls are words filed in the database; no cut-off is given here.

Legend:
[1] = Mutagenicity in Saccharomyces cerevisiae D7 assessed as induction of mutagenesis by measuring forward and reverse mutations up to 0.1 mg/mL; assay type: toxicity
[2] = molecular target: T1, Retinoic acid receptor RXR-alpha (Homo sapiens) (UniProt P19793); assay: Agonist activity at human RXRalpha expressed in human HCT116 cells assessed as increase in RXRE-mediated transcription at 1000 nM incubated for 24 hrs by RXRE luciferase reporter gene assay relative to bexarotene; assay type: cell-based
T1 sequence (whole entry): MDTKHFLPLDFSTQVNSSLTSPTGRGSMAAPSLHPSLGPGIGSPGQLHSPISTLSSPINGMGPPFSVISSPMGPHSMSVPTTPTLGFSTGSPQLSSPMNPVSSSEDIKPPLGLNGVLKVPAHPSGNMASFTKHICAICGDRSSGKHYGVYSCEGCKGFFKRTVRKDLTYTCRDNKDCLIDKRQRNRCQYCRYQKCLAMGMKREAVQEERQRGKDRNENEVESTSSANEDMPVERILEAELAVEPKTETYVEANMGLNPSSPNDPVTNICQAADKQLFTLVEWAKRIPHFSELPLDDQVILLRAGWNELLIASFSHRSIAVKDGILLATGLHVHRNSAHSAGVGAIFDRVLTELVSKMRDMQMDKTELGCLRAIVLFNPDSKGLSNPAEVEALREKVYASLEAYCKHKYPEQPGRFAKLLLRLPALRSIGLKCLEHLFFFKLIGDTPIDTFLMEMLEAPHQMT
Procedure, shortened: (§1)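 HCT-116 cells (80,000/well) co-transfected for 24 h with 250 ng RXRE-luciferase reporter (DR1 element from the rat cellular retinol binding protein II gene), 25 ng pSG5-human RXRα and 20 ng renilla. Dosed 24 h at 25, 100 or 1000 nM final; ethanol or DMSO vehicle 0.1%. Dual-luciferase read-out. Three independent assays in triplicate; bexarotene = 100%.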

[3] = molecular target: T2, Retinoic acid receptor RXR-alpha/oxysterols receptor LXR-alpha (Homo sapiens, UniProt P19793+Q13133); assay: Agonist activity at human RXRalpha/LXRalpha expressed in human HCT116 cells assessed as reduction in SREBP-mediated transcription activity at 100 nM incubated for 24 hrs by luciferase reporter gene assay relative to bexarotene; assay type: cell-based; set-up: scale not given: the % may be the effect or the level left; details: 0.1 µM
T2 sequence (P19793 whole entry): T1 sequence (whole entry)
T2 sequence (Q13133 whole entry): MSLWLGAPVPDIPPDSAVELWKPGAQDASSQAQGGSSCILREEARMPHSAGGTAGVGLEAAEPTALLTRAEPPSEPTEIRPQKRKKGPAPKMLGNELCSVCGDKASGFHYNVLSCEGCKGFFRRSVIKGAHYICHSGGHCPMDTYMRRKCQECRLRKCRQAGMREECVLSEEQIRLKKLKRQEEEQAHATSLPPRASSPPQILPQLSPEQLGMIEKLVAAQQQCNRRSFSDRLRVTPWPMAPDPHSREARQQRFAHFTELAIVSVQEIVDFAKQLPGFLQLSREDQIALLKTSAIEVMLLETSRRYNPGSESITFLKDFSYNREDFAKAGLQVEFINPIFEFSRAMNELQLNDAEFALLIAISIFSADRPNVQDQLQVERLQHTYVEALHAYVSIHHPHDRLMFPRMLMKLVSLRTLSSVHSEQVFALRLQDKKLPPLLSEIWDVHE
Procedure, shortened: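 HCT116 cells co-transfected for 24 h with 100 ng pBP1c(6500)-Luc (about 6500 bp murine SREBP-1c promoter), 10 ng human LXRα and 20 ng renilla. Treated 24 h with compound at 100 nM, alone or with 100 nM TO901317. Luciferase output. Three independent assays in triplicate; bexarotene = 100%.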

Retinoid X receptor = molecular target: T3, Retinoid X receptor (Homo sapiens, UniProt P28702+P48443+P19793); assay: Agonist activity at human RXR binding domain and activation domain expressed in human HCT116 cells assessed as rexinoid activity incubated for 24 hrs by luciferase reporter gene based mammalian two-hybrid assay; assay type: cell-based
T3 sequence (P28702 whole entry): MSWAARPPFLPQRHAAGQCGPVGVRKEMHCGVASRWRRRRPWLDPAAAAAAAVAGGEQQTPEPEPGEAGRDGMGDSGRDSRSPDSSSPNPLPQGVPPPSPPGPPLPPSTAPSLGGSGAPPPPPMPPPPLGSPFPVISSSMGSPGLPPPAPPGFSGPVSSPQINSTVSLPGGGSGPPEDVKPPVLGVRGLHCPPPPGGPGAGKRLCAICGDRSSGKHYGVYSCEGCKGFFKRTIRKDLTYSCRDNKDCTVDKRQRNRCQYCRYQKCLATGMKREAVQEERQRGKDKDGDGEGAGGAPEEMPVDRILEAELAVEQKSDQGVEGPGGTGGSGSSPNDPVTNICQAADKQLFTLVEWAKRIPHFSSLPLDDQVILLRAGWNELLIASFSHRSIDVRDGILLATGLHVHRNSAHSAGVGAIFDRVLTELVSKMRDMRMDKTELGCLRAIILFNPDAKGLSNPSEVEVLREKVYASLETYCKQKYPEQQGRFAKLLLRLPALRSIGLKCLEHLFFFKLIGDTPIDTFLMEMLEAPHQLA
T3 sequence (P48443 whole entry): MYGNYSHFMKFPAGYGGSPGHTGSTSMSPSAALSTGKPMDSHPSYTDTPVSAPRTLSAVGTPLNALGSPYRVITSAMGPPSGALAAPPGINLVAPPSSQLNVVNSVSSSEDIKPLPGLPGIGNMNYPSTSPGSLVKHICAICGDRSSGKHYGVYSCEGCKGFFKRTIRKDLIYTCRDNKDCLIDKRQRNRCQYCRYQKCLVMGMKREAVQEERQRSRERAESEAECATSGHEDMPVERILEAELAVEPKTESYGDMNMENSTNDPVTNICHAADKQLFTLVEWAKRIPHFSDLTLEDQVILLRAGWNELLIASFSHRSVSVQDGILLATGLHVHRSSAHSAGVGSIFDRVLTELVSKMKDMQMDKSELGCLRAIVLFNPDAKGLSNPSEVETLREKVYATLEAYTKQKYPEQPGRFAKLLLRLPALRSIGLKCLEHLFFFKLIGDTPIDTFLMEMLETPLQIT
T3 sequence (P19793 whole entry): T1 sequence (whole entry)

[4] = molecular target: T1, Retinoic acid receptor RXR-alpha (Homo sapiens); assay: Agonist activity at human RXRalpha expressed in human HCT116 cells assessed as increase in RXRE-mediated transcription at 25 nM incubated for 24 hrs by RXRE luciferase reporter gene assay relative to bexarotene; assay type: cell-based; procedure, shortened: as §1
HuT78 = assay: Growth inhibition of human HUT78 cells at 200 nM incubated for 72 hrs by MTS assay relative to bexarotene; assay type: functional; details: HuT78, 72 h, read-out: GI
Procedure, shortened: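 Hut78 cells in RPMI with 10% FBS at 37°C, 5% CO2. Plated 7,500 cells/well and immediately dosed at 200 nM for 72 h. MTS read at A490; percent inhibition with media control set to 0.0, compared with bexarotene set to 100%. Mean of three independent experiments.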

Homo sapiens = organism: Homo sapiens; assay: Selectivity index, ratio of agonist activity at human RARalpha expressed in HEK293 cells assessed as increase in RARE-mediated transcription relative to bexarotene to agonist activity at human RXRalpha expressed in human HCT116 cells assessed as increase in RXRE-mediated transcription relative to bexarotene; assay type: cell-based
Procedure, shortened: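 HEK293 cells (60,000/well) transfected for 24 h with 250 ng pTK-DR5(X2)-Luc, 25 ng human RARα and 20 ng renilla. Treated 24 h at 100 nM; activity expressed as a percentage of all-trans-retinoic acid. This RARE activity is divided by 100 nM RXRE activity, with the bexarotene ratio set to 1.0.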

## CCN(c1ncc(C(=O)O)cn1)c1cc2c(cc1C)C(C)(C)CCC2(C)C
[1]
  Activity: Non-Toxic
[2]
  Activity: 20 to 43%
[3]
  Activity: Active
Retinoid X receptor
  EC50: 18.2 nM
[4]
  Activity: 27 to 66%
HuT78
  inhibition of growth at 0.2 µM: 55 to 80%
Homo sapiens
  Ratio: 0.35 to 0.37

## CCN(c1ccc2c(c1)C(C)(C)CCC2(C)C)c1ccc(C(=O)O)cn1
[1]
  Activity: Non-Toxic
[2]
  Activity: 20 to 43%
[3]
  Activity: Active
Retinoid X receptor
  EC50: 13.8 nM
[4]
  Activity: 27 to 66%
HuT78
  inhibition of growth at 0.2 µM: > 85%
Homo sapiens
  Ratio: > 0.5

## CCN(c1ccc2c(c1)C(C)(C)CCC2(C)C)c1cnc(C(=O)O)cn1
[1]
  Activity: Non-Toxic
[2]
  Activity: 20 to 43%
[3]
  Activity: 54 to 79%
Retinoid X receptor
  EC50: 364.3 nM
HuT78
  inhibition of growth at 0.2 µM: 35 to 51%
Homo sapiens
  Ratio: > 0.5

## CCN(c1ccc(C(=O)O)c(F)c1)c1cc2c(cc1C)C(C)(C)CCC2(C)C
[1]
  Activity: Non-Toxic
[2]
  Activity: Active
[3]
  Activity: 54 to 79%
Retinoid X receptor
  EC50: 33.8 nM
[4]
  Activity: 27 to 66%
HuT78
  inhibition of growth at 0.2 µM: 55 to 80%
Homo sapiens
  Ratio: 0.35 to 0.37

## CCN(c1ccc(C(=O)O)cc1)c1cc2c(cc1C)C(C)(C)CCC2(C)C
[1]
  Activity: Non-Toxic
[2]
  Activity: Active
[3]
  Activity: 54 to 79%
Retinoid X receptor
  EC50: 7.9 nM
[4]
  Activity: 27 to 66%
HuT78
  inhibition of growth at 0.2 µM: 35 to 51%
Homo sapiens
  Ratio: 0.35 to 0.37
